Laboratory results: ChEMBL document CHEMBL1150877, “Total synthesis and biological activities of (+)- and (-)-boscialin and their 1'-epimers” (J Nat Prod, 1998)
≈ marks a conversion by molar mass, not a printed value. Calls of active or inactive are those of the source. The rule behind the calls is not given here.

Test system: Corynebacterium minutissimum
Experiment: Antimicrobial activity against Corynebacterium minutissium ATCC 23348 after 24 hrs by agar diffusion assay
Type: functional
Conditions: not given
How it was run: (§1)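 Overnight cultures were diluted in 0.9% NaCl and mixed into molten casein soymeal peptone agar at a final 5 × 10⁴–10⁵ CFU/mL, which was layered onto agar plates. Test substances (100 µL of 1 mg/mL in H2O) were placed in 1 cm wells. Plates were incubated at 37 °C for 24 h, and inhibition zone diameters were measured.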

| Structure (SMILES) | inhibition zone (IZ) |
| --- | --- |
| CC(=O)/C=C/[C@]1(O)[C@@H](C)C[C@@H](O)CC1(C)C | 18 mm |
| CC(=O)/C=C/[C@@]1(O)[C@@H](C)C[C@@H](O)CC1(C)C | 5 mm |
| CC(=O)/C=C/[C@@]1(O)[C@H](C)C[C@H](O)CC1(C)C [BOSCIALIN] | 9.5 mm |
| CC(=O)/C=C/[C@]1(O)[C@H](C)C[C@H](O)CC1(C)C [EPIBOSCIALIN] | 20 mm |

Test system: Trypanosoma brucei rhodesiense
Experiment: Antitrypanosomal activity against blood stream form of Trypanosoma brucei rhodesiense STIB 900 at 100 ug/ml
Type: functional, organism-based
Conditions: not given

| Structure (SMILES) | Activity | IC50 | MIC |
| --- | --- | --- | --- |
| CC(=O)/C=C/[C@]1(O)[C@@H](C)C[C@@H](O)CC1(C)C | inactive |  |  |
| CC(=O)/C=C/[C@@]1(O)[C@@H](C)C[C@@H](O)CC1(C)C | inactive |  |  |
| CC(=O)/C=C/[C@@]1(O)[C@H](C)C[C@H](O)CC1(C)C [BOSCIALIN] |  | 1.9 µg/mL (≈ 8.4 µM) | 11 µg/mL (≈ 48.6 µM) |
| CC(=O)/C=C/[C@]1(O)[C@H](C)C[C@H](O)CC1(C)C [EPIBOSCIALIN] |  | 0.9 µg/mL (≈ 3.98 µM) | 3.7 µg/mL (≈ 16.3 µM) |

Test system: Trypanosoma brucei rhodesiense
Experiment: Antitrypanosomal activity against blood stream form of Trypanosoma brucei rhodesiense STIB 900
Type: functional, organism-based
Conditions: not given
How it was run: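 Bloodstream-form trypanosomes at 200 cells/100 µL were exposed for 72 h to threefold dilutions starting at 100 µg/mL, with 1% DMSO final. MIC was read microscopically as the lowest concentration with no normally shaped or motile cells. For IC50, Alamar Blue was added for a further 2 h, fluorescence was measured, and values were obtained by linear interpolation.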

| Structure (SMILES) | IC50 | MIC |
| --- | --- | --- |
| CC(=O)/C=C/[C@]1(O)[C@@H](C)C[C@@H](O)CC1(C)C | 31 µg/mL (≈ 137 µM) | 100 µg/mL (≈ 442 µM) |
| CC(=O)/C=C/[C@@]1(O)[C@@H](C)C[C@@H](O)CC1(C)C | 18 µg/mL (≈ 79.5 µM) | 100 µg/mL (≈ 442 µM) |
| CC(=O)/C=C/[C@@]1(O)[C@H](C)C[C@H](O)CC1(C)C [BOSCIALIN] | 1.9 µg/mL (≈ 8.4 µM) | 11 µg/mL (≈ 48.6 µM) |
| CC(=O)/C=C/[C@]1(O)[C@H](C)C[C@H](O)CC1(C)C [EPIBOSCIALIN] | 0.9 µg/mL (≈ 3.98 µM) | 3.7 µg/mL (≈ 16.3 µM) |
| Nc1nc(N)nc(Nc2ccc([As]3SCC(CO)S3)cc2)n1 (stereo not drawn) [MELARSOPROL] | 0.0004 µg/mL | 0.011 µg/mL |

Test system: not listed separately
Experiment: (§2) Cytotoxicity against human HT-29 cells
Type: cell-based
Conditions: human, HT-29 cells; read-out: MIC
How it was run: (§3)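 HT-29 cells were seeded at 5000 cells/100 µL in MEM with 10% heat-inactivated FCS at 37 °C and 5% CO2. They were exposed for 72 h to threefold dilutions starting at […], with 1% DMSO final. MIC was read microscopically, and IC50 came from Alamar Blue fluorescence after 2 h by linear interpolation.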

| Structure (SMILES) | MCC |
| --- | --- |
| CC(=O)/C=C/[C@]1(O)[C@@H](C)C[C@@H](O)CC1(C)C | 56 µg/mL |
| CC(=O)/C=C/[C@@]1(O)[C@@H](C)C[C@@H](O)CC1(C)C | > 100 µg/mL |
| CC(=O)/C=C/[C@@]1(O)[C@H](C)C[C@H](O)CC1(C)C [BOSCIALIN] | > 100 µg/mL |
| CC(=O)/C=C/[C@]1(O)[C@H](C)C[C@H](O)CC1(C)C [EPIBOSCIALIN] | 56 µg/mL |
| Nc1nc(N)nc(Nc2ccc([As]3SCC(CO)S3)cc2)n1 (stereo not drawn) [MELARSOPROL] | 11 µg/mL |

Test system: HT-29
Experiment: as §2
Type: cell-based
Conditions: Homo sapiens, HT-29
How it was run: as §3

| Structure (SMILES) | IC50 |
| --- | --- |
| CC(=O)/C=C/[C@]1(O)[C@@H](C)C[C@@H](O)CC1(C)C | 8.1 µg/mL (≈ 35.8 µM) |
| CC(=O)/C=C/[C@@]1(O)[C@@H](C)C[C@@H](O)CC1(C)C | 17 µg/mL (≈ 75.1 µM) |
| CC(=O)/C=C/[C@@]1(O)[C@H](C)C[C@H](O)CC1(C)C [BOSCIALIN] | 43 µg/mL (≈ 190 µM) |
| CC(=O)/C=C/[C@]1(O)[C@H](C)C[C@H](O)CC1(C)C [EPIBOSCIALIN] | 8.5 µg/mL (≈ 37.6 µM) |
| Nc1nc(N)nc(Nc2ccc([As]3SCC(CO)S3)cc2)n1 (stereo not drawn) [MELARSOPROL] | 3.6 µg/mL |

Test system: not listed separately
Experiment: Selectivity index, ratio of IC50 for human HT29 cells to IC50 for Trypanosoma brucei rhodesiense STIB 900
Type: toxicity, cell-based, HT-29
Conditions: HT29 cells versus Trypanosoma brucei rhodesiense STIB 900, read-out: Ratio IC50
How it was run: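 The index was calculated as the HT-29 IC50 divided by the T. b. rhodesiense IC50. Both IC50s came from 72 h exposures read by Alamar Blue fluorescence, with linear interpolation.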

| Structure (SMILES) | selectivity ratio |
| --- | --- |
| CC(=O)/C=C/[C@]1(O)[C@@H](C)C[C@@H](O)CC1(C)C | 0.3 |
| CC(=O)/C=C/[C@@]1(O)[C@@H](C)C[C@@H](O)CC1(C)C | 1 |
| CC(=O)/C=C/[C@@]1(O)[C@H](C)C[C@H](O)CC1(C)C [BOSCIALIN] | 23 |
| CC(=O)/C=C/[C@]1(O)[C@H](C)C[C@H](O)CC1(C)C [EPIBOSCIALIN] | 9.4 |
| Nc1nc(N)nc(Nc2ccc([As]3SCC(CO)S3)cc2)n1 (stereo not drawn) [MELARSOPROL] | 9000 |

Test system: Staphylococcus aureus
Experiment: Antimicrobial activity against Staphylococcus aureus ATCC 9144 after 24 hrs by agar diffusion assay
Type: functional
Conditions: not given
How it was run: as §1

| Structure (SMILES) | inhibition zone (IZ) |
| --- | --- |
| CC(=O)/C=C/[C@]1(O)[C@@H](C)C[C@@H](O)CC1(C)C | 10.5 mm |
| CC(=O)/C=C/[C@@]1(O)[C@@H](C)C[C@@H](O)CC1(C)C | 3 mm |
| CC(=O)/C=C/[C@@]1(O)[C@H](C)C[C@H](O)CC1(C)C [BOSCIALIN] | 2.5 mm |
| CC(=O)/C=C/[C@]1(O)[C@H](C)C[C@H](O)CC1(C)C [EPIBOSCIALIN] | 10 mm |

Test system: Staphylococcus epidermidis
Experiment: Antimicrobial activity against Staphylococcus epidermis ATCC 12228 after 24 hrs by agar diffusion assay
Type: functional
Conditions: not given
How it was run: as §1

| Structure (SMILES) | inhibition zone (IZ) |
| --- | --- |
| CC(=O)/C=C/[C@]1(O)[C@@H](C)C[C@@H](O)CC1(C)C | 8 mm |
| CC(=O)/C=C/[C@@]1(O)[C@@H](C)C[C@@H](O)CC1(C)C | 0 mm |
| CC(=O)/C=C/[C@@]1(O)[C@H](C)C[C@H](O)CC1(C)C [BOSCIALIN] | 0 mm |
| CC(=O)/C=C/[C@]1(O)[C@H](C)C[C@H](O)CC1(C)C [EPIBOSCIALIN] | 8 mm |

Test system: Escherichia coli
Experiment: Antimicrobial activity against Escherichia coli NCTC 8196 after 24 hrs by agar diffusion assay
Type: functional
Conditions: not given
How it was run: as §1

| Structure (SMILES) | inhibition zone (IZ) |
| --- | --- |
| CC(=O)/C=C/[C@]1(O)[C@@H](C)C[C@@H](O)CC1(C)C | 2 mm |
| CC(=O)/C=C/[C@@]1(O)[C@@H](C)C[C@@H](O)CC1(C)C | 1 mm |
| CC(=O)/C=C/[C@@]1(O)[C@H](C)C[C@H](O)CC1(C)C [BOSCIALIN] | 1 mm |
| CC(=O)/C=C/[C@]1(O)[C@H](C)C[C@H](O)CC1(C)C [EPIBOSCIALIN] | 1.5 mm |

Test system: Corynebacterium xerosis
Experiment: Antimicrobial activity against Corynebacterium xerosis ATCC 373 after 24 hrs by agar diffusion assay
Type: functional
Conditions: not given
How it was run: as §1

| Structure (SMILES) | inhibition zone (IZ) |
| --- | --- |
| CC(=O)/C=C/[C@]1(O)[C@@H](C)C[C@@H](O)CC1(C)C | 13 mm |
| CC(=O)/C=C/[C@@]1(O)[C@@H](C)C[C@@H](O)CC1(C)C | 3 mm |
| CC(=O)/C=C/[C@@]1(O)[C@H](C)C[C@H](O)CC1(C)C [BOSCIALIN] | 2 mm |
| CC(=O)/C=C/[C@]1(O)[C@H](C)C[C@H](O)CC1(C)C [EPIBOSCIALIN] | 12 mm |

Test system: Candida albicans
Experiment: Antimicrobial activity against Candida albicans ATCC 10231 after 24 hrs by agar diffusion assay
Type: functional
Conditions: not given
How it was run: as §1

| Structure (SMILES) | inhibition zone (IZ) |
| --- | --- |
| CC(=O)/C=C/[C@]1(O)[C@@H](C)C[C@@H](O)CC1(C)C | 4.5 mm |
| CC(=O)/C=C/[C@@]1(O)[C@@H](C)C[C@@H](O)CC1(C)C | 5 mm |
| CC(=O)/C=C/[C@@]1(O)[C@H](C)C[C@H](O)CC1(C)C [BOSCIALIN] | 4 mm |
| CC(=O)/C=C/[C@]1(O)[C@H](C)C[C@H](O)CC1(C)C [EPIBOSCIALIN] | 15.5 mm |

Test system: Trypanosoma cruzi
Experiment: Antitrypanosomal activity against Trypanosoma cruzi MHOM/Br/OO/Y trypomastigotes up to 100 ug/ml after 5 days
Conditions: not given

| Structure (SMILES) | Activity |
| --- | --- |
| CC(=O)/C=C/[C@]1(O)[C@@H](C)C[C@@H](O)CC1(C)C | inactive |
| CC(=O)/C=C/[C@@]1(O)[C@@H](C)C[C@@H](O)CC1(C)C | inactive |
| CC(=O)/C=C/[C@@]1(O)[C@H](C)C[C@H](O)CC1(C)C [BOSCIALIN] | inactive |
| CC(=O)/C=C/[C@]1(O)[C@H](C)C[C@H](O)CC1(C)C [EPIBOSCIALIN] | inactive |

Test system: Leishmania donovani
Experiment: Antileishmanial activity against Leishmania donovani MHOM/ET/67/L82 infected in mouse peritoneal macrophages after 5 days
Conditions: not given

| Structure (SMILES) | Activity |
| --- | --- |
| CC(=O)/C=C/[C@]1(O)[C@@H](C)C[C@@H](O)CC1(C)C | inactive |
| CC(=O)/C=C/[C@@]1(O)[C@H](C)C[C@H](O)CC1(C)C [BOSCIALIN] | inactive |
| CC(=O)/C=C/[C@]1(O)[C@H](C)C[C@H](O)CC1(C)C [EPIBOSCIALIN] | inactive |

Same assay, conditions: 5 d

| Structure (SMILES) | IC50 |
| --- | --- |
| CC(=O)/C=C/[C@@]1(O)[C@@H](C)C[C@@H](O)CC1(C)C | 77 µg/mL (≈ 340 µM) |
